# Experimental data of several laboratories.
# Oprk1: Kappa-type opioid receptor (Oprk1, Mus musculus, UniProt P33534)
# SLC6A2: Sodium-dependent noradrenaline transporter (SLC6A2, Homo sapiens, UniProt P23975)
# MPO: Myeloperoxidase (MPO, Homo sapiens, UniProt P05164)
Structure (SMILES),target,test,test system,setting,inhibition
CC(C)[C@@H](CN1CCc2ccccc2C1)NC(=O)c1cccc(-c2ccc(F)cc2)c1,Oprk1,"ligand displacement, radioligand",,10 µM,63.9%
COc1ccc(C(=O)NC2CCCc3c2[nH]c2c(Cl)cccc32)cc1OC (stereo not shown),"Cysteinyl leukotriene receptor 1 (CYSLTR1, Homo sapiens, UniProt Q9Y271)","calcium signal, antagonist",HEK293,33 µM,~41%
Cc1cc(F)cc2c(CCC(=O)N[C@@H]3C(=O)NC[C@H]3O)c(-c3ccc(F)cc3)[nH]c12,SLC6A2,cell-free assay,,10 µM,21%
CC(C)[C@H](CN1CCc2ccccc2C1)NC(=O)C=Cc1ccccc1,Oprk1,"ligand displacement, radioligand",,10 µM,55.7%
CCOC(=O)[C@@]12C[C@@H]1[C@@H](n1ccc3c(NCCCCc4ccccc4)nc(C#Cc4ccccc4)nc31)[C@H](O)[C@@H]2O,SLC6A2,"ligand displacement, radioligand",,10 µM,81%
CC(C)[C@@H](CN1CCc2ccccc2C1)NC(=O)c1ccc([N+](=O)[O-])s1,Oprk1,"ligand displacement, radioligand",,10 µM,68.8%
NC/C(=C\F)COc1cccc(Cn2c(=S)[nH]c(=O)c3[nH]cnc32)c1,MPO,"enzyme activity, inhibitor, fluorescence",,3.333 µM,99.2%
CC(C)[C@@H](CN1CCc2ccccc2C1)NC(=O)c1cccc(-c2ccccc2)c1,Oprk1,"ligand displacement, radioligand",,10 µM,66%
CCOC(=O)[C@@]12C[C@@H]1[C@@H](n1cnc3c(Nc4ccccc4)nc(C#Cc4ccc(Cl)s4)nc31)[C@H](O)[C@@H]2O,SLC6A2,"ligand displacement, radioligand",,10 µM,78%
CC(C)OCCn1c(=S)[nH]c(=O)c2[nH]ccc21,MPO,"enzyme activity, inhibitor, fluorescence",,0.1852 µM,82.5%
OC[C@@]12C[C@@H]1[C@@H](n1cnc3c(N[C@@H](C4CCC4)C4CC4)nc(C#Cc4ccc(Cl)s4)nc31)[C@H](O)[C@@H]2O,SLC6A2,"ligand displacement, radioligand",,10 µM,90%
CC(C)[C@H](CN1CCc2ccccc2C1)NC(=O)c1ccc(F)cc1,Oprk1,"ligand displacement, radioligand",,10 µM,88.7%
N#CC[C@@]12C[C@@H]1[C@@H](n1cnc3c(Nc4ccccc4)nc(C#Cc4ccc(Cl)s4)nc31)[C@H](O)[C@@H]2O,SLC6A2,"ligand displacement, radioligand",,10 µM,37%
CC(C)[C@@H](CN1CCc2ccccc2C1)NC(=O)c1c(Cl)cncc1Cl,Oprk1,"ligand displacement, radioligand",,10 µM,70.9%
CCOC(=O)[C@@]12C[C@@H]1[C@@H](n1cnc3c(NCCCCCc4ccccc4)nc(C#Cc4ccc(Cl)s4)nc31)[C@H](O)[C@@H]2O,SLC6A2,"transporter uptake, inhibitor, radiometric",HEK293,10 µM,0%
Cc1cc(O)c(-c2ccc([C@@H](C)CN(C)C)cc2)c2c1[nH]c(=O)c1sccc12,"RPS6KC1 (Homo sapiens, UniProt Q96S38)","cell-free assay, inhibitor",,"0.1 µM, lysate",5.19%
COc1ccc(Cl)cc1-c1cc(=O)[nH]c(=S)n1CC(N)=O,MPO,"enzyme activity, inhibitor, fluorescence",,30 µM,98.3%
N#CC[C@@]12C[C@@H]1[C@@H](n1cnc3c(Nc4ccccc4)nc(I)nc31)[C@H](O)[C@@H]2O,SLC6A2,"ligand displacement, radioligand",,10 µM,20%
O=c1c(O[C@@H]2O[C@H](CO)[C@H](O)[C@H](O)[C@H]2O)c(-c2ccc(O)c(O)c2)oc2cc(O)cc(O)c12,"srtA (Staphylococcus aureus, UniProt Q2FV99)","enzyme activity, inhibitor, FRET",,120 µM,79.1%
